The source of these data is ChEMBL document CHEMBL4513216, “Probing the Open Global Health Chemical Diversity Library for Multistage-Active Starting Points for Next-Generation Antimalarials” (ACS Infect Dis, 2020).

The data set can be described thus: Toxicity liver stage against HepG2, at 10uM. Format: cell-based. The arrangement: test concentration 10 uM, cell line HepG2-A16-CD81EGFP. The conditions noted are these: human, HepG2-A16-CD81EGFP cells; read-out: INHIBITION
In short, it runs like this:
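Uninfected HepG2-A16-CD81EGFP cells, 3 × 10^3 per well, 1536-well, plated on prespotted compound at 10 μM final, parasite-free screening media added to match infected plates; puromycin 10 μM positive, DMSO 0.5% negative; run in parallel with 48 h PbLuc assay at 37 °C, 5% CO2; viability by CellTiter-Glo luminescence, normalized to controls.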
For `Cc1ccc(C)c(CSc2nnc([C@@H](N)C(C)C)o2)c1`, the cytotoxicity at 10 µM was found to be 5.95%.

As for `CCS(=O)(=O)N1CCc2ccc(NC(=O)Nc3ccccc3C)cc21`, the cytotoxicity at 10 µM amounted to 13.1%. For `Cc1ncsc1CN1C[C@H]2OCC[C@H]2[C@H](C(=O)NCC2CC2)C1` the value was 5.6%; for `COCC1c2c(cnn2C)CCN1Cc1ccc(C)o1` (configuration not stated), -5.73%; for `CC(C)CC(=O)N1CCN(C(=O)NC(C)C)CC2(CC(=O)N(C)C2)C1` (configuration not stated), 3.25%. For `Cc1nccn1-c1nccnc1C1CCCN(C)C1` (configuration not stated) the value was 2.2%; for `O=S(=O)(NC1CCOC1)c1ccc(C(F)(F)F)nc1` (configuration not stated), 8.16%; for `O=C(CCCc1nc2ccccc2[nH]1)N1CCCC1c1ccncc1` (configuration not stated), 3.79%. `CCc1noc(CNc2cccc(C(=O)N3CCSCC3)c2)n1`: the cytotoxicity at 10 µM was -5.73%.

Regarding `CC(=O)N1CCCN(Cc2nnc(C(C)(C)C)o2)CC1`, the cytotoxicity at 10 µM was -4.13%. For `COc1ccc(C2CCCN2Cc2cnn(C)c2)cc1` (configuration not stated) the value was 7.53%; for `CCN(CC1CCCO1)C(=O)NCCNC(=O)c1ccccc1F` (configuration not stated), 5.63%; for `COCCn1c2c(ccc1=O)CCN(C(=O)CC1CC1)CC2`, 2.24%.

For `O=C(CC1CCCC1)N1C[C@@H]2CN(Cc3ccoc3)CCO[C@@H]2C1`, the cytotoxicity at 10 µM is -79.3%. With `O=C(c1ccnnc1)N1C[C@H]2CN(Cc3cccc(F)c3)C(=O)[C@H]2C1` the figure was -77.3%; with `Cc1noc(C)c1CN1CC[C@H]2C[C@H](c3ccncn3)O[C@@H]2C1`, -69.5%; with `Cc1c(NC(=O)c2cnc[nH]2)cccc1C(=O)NC(C)(C)C`, -6.46%. For `CN(C)c1nc2c(c(N3CCCC3)n1)CCN(C(=O)c1ccc[nH]1)CC2` the value was 7.81%. For `Cc1nn(C)c(C)c1-c1cc(-c2cnn(C)c2C2CC2)c(C#N)c(N)n1` the value was 18%; for `Cc1ccc(-c2cc(C(=O)N(C)Cc3noc4c3CCCC4)[nH]n2)o1`, -11%.

Take `O=C(CCCN1CCCCC1)N[C@H](C(=O)O)c1cccc(F)c1F`: the cytotoxicity at 10 µM is -13.2%.

For the compound `CNc1ccc(CC2CCCN(C(=O)c3cnc(C)nc3)C2)nn1` (configuration not stated), the cytotoxicity at 10 µM is -1.2%. For `Cc1csc(C2CCCCN2C(=O)CN(C)C2CC2)n1` (configuration not stated) the value was -1.9%. For `CCn1ccnc1CN1CCCN(C(=O)Cc2ccc(C)nc2)CC1` the value was -1.92%; for `CC(C)c1nc(CN2CCN(CC3CCCO3)CC2)cs1` (configuration not stated), -1.52%. Take `COC[C@H]1CNC(=O)[C@@H]2CCN(Cc3ccc(F)cc3)CC[C@H]12`: the cytotoxicity at 10 µM came out at 14.2%.

With `CN1CC[C@H]2[C@H](C[C@@H](CN3CCCC3)N2c2nccs2)C1`, the cytotoxicity at 10 µM amounted to 3.59%. For `O=C(c1cscn1)N1CCC2(CN(Cc3ccoc3)C2)C1` the value was 7.2%; for `COCCC1COC2(CCN(C(=O)c3cccnc3)CC2)C1` (configuration not stated), -72.4%; for `Cc1nc(CN2CCC3(CC2)CC(c2cccnc2)C(=O)N3C)cs1` (configuration not stated), 9.95%. With `O=C(NCc1cncc2c1CCN(C1CCOCC1)C2)c1ccno1` the figure was -2.67%; with `CCc1cnc(N2CCC3(CC(=O)N(Cc4csc(C)n4)C3)C2)nc1` (configuration not stated), -2.71%; with `CCCS(=O)(=O)N1CCOC2(CCCN(Cc3ccccn3)C2)C1` (configuration not stated), -0.58%.

Regarding `O=C(O)c1cc2c(nc1-c1ccoc1)CCN(Cc1ccco1)CC2`, the cytotoxicity at 10 µM is -78.9%. For `Cc1cccc(CN2C(=O)C[C@H]3[C@@H]2CCN3Cc2cccs2)n1` the value was -79.6%; for `COc1cc(N2C[C@@H]3COC[C@]3(COCc3ccncc3)C2)ncn1`, -72.4%; for `Cc1cc(CN2C[C@@H]3COC[C@@H](C(=O)N4CCCCO4)[C@@H]3C2)no1`, -80.6%.
